Source: publication PMC3428850 (Molecular cancer therapeutics, 2012)
Several values for one entry are separate records, joined by “and”; a condition that tells them apart may be missing. Identical values can stand only once.

Legend:
MCF7 cells = assay: cell growth inhibition, SRB assay, 5-day continuous exposure; format: cell-based, human
Method in brief: (§1)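 Human cancer cells in RPMI 1640 with 10% FBS, penicillin/streptomycin, at 37 °C and 5% CO2. Test compound (10 mM DMSO stock) given by continuous exposure for 5 days. Growth measured by SRB assay. […] Means ± SD of 3 independent experiments.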

PI-3K δ = PI-3K δ (Homo sapiens, UniProt O00329); assay: cell-free assay, PI-3K isoforms; format: biochemical; details: Supplementary Figure 1
Chain of PI-3K δ (O00329 whole entry, species assumed, canonical isoform): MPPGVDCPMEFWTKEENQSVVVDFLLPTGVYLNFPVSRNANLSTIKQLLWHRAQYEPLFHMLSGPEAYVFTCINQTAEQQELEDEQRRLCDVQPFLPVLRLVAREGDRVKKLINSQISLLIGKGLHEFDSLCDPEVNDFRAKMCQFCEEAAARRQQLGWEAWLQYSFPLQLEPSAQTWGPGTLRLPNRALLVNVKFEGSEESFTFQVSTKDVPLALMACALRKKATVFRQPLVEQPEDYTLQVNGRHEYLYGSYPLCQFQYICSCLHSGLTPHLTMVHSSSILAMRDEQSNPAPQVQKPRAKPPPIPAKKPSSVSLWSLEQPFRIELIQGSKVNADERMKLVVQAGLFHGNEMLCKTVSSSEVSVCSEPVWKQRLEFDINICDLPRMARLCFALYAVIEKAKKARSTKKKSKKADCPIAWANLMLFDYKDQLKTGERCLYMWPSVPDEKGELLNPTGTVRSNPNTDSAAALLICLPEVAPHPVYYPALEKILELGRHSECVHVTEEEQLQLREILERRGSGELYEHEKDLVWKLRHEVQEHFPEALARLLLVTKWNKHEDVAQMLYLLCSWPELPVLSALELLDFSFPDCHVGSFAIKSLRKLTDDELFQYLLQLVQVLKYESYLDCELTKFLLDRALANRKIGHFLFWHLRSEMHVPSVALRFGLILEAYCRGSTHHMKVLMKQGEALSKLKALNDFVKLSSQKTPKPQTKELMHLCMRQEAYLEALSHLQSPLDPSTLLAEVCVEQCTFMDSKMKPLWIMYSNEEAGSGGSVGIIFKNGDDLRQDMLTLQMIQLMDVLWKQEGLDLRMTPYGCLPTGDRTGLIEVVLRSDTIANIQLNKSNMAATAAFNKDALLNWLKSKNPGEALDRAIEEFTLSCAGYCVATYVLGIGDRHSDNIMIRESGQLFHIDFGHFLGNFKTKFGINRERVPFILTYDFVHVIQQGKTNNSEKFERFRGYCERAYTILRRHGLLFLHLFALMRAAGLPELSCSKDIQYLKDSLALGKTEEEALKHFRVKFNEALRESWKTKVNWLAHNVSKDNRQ
Chain of PI-3K δ (P27986 whole entry partner, species assumed, canonical isoform): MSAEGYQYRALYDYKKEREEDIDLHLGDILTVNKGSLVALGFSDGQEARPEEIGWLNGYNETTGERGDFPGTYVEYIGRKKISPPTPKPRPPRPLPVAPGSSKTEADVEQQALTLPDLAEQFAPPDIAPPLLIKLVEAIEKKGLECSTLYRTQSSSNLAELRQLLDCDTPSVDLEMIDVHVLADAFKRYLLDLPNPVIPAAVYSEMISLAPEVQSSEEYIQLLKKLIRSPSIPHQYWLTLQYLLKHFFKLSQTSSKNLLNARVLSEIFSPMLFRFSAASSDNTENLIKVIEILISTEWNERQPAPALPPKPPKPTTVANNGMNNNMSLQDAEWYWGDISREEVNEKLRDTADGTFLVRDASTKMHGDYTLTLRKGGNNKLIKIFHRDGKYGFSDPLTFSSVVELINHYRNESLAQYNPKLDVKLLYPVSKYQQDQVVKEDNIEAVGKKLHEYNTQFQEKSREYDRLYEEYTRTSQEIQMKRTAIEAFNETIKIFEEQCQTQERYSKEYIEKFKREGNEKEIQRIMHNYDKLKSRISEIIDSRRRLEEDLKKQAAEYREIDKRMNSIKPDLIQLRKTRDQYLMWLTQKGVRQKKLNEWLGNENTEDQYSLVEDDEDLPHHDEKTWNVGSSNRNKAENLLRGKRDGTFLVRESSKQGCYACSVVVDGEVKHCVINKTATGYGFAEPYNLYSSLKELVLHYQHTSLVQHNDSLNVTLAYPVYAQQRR

LoVo cells = assay: cell growth inhibition, SRB assay, 5-day continuous exposure; format: cell-based, human
Method in brief: as §1

MDA-MB-231 cells = assay: clonogenic survival assay; format: cell-based, human
Method in brief: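 Cells in RPMI 1640/10% FBS were exposed in 6-well plates for 16 h to etoposide or doxorubicin with or without test compound (1 μM), or to test compound alone. Cells then harvested and reseeded in drug-free medium. Colonies stained with crystal violet after 10-14 days and counted automatically. Fold enhancement = survival with cytotoxic alone / survival with cytotoxic + 1 μM test compound. Means ± SD, n = 3.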

SW620 cells = assay: cell growth inhibition, SRB assay, 5-day continuous exposure; format: cell-based, human
MCF7 xenografts = assay: anti-tumour efficacy study, MCF7 xenografts; format: in vivo; details: MCF7 tumour-bearing mice
M059J cells = assay: clonogenic survival assay, DNA-PKcs-deficient cells; format: cell-based, human; details: M059J
Method in brief: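 Human glioblastoma M059J cells (DNA-PKcs-deficient) and M059-Fus-1 cells (chromosome 8 transfected; G-418 200 μg/ml) in DMEM/10% FBS. Etoposide or doxorubicin alone or with 1 μM test compound, or test compound alone, for 16 h. Reseeded drug-free. Crystal violet colony counts after 10-14 days. Fold enhancement as survival ratio. Means ± SD, n = 3.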

SW620 xenografts = assay: anti-tumour efficacy study, SW620 xenografts; format: in vivo, mice
Method in brief: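 Female athymic CD1-nu/nu mice with s.c. SW620, n = 5/group, treated once tumours were palpable (~5 × 5 mm, day 8-10). Controls: saline i.p. daily. Test compound 10 mg/kg i.p. for 5 days. Etoposide phosphate 11.35 mg/kg i.p. (10 mg/kg etoposide) daily × 5. Combination: test compound i.p. once or twice daily × 5, first dose just before etoposide. Caliper volume a²×b/2; median RTV (day 0 = 1); time to RTV4.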

T47D cells = assay: cell growth inhibition, SRB assay, 5-day continuous exposure; format: cell-based; details: Homo sapiens, 120 h
Method in brief: as §1

How did the GI50 (MCF7 cells; Homo sapiens, MCF7, 120 h) turn out when `CCN1CCN(CC(=O)Nc2ccc(-c3cccc4c(=O)cc(N5CCOCC5)oc34)c3sc4ccccc4c23)CC1` [KU-0060648, 2-(4-ethylpiperazin-1-yl)-N-(4-(2-morpholino-4-oxo-4H-chromen-8-yl)dibenzo[b,d]thiophen-1-yl)acetamide] was run?
Its GI50 is 270 nM.

What about the “total cell growth over 5 days, of DMSO treated controls” value (MCF7 cells; MCF7, 1 μM) of the same compound?
Its value is 4%.

What about the “inhibition of cell growth” value (MCF7 cells; MCF7, 1 μM, 5 days, 1 µM) of the same compound?
The value was > 95% and > 50%.

What about the “potency rank among the four PI-3K isoforms” value (PI-3K δ) of the same compound?
Its value is “greatest potency”.

And the “total cell growth over 5 days, of DMSO treated controls” value (LoVo cells; 1 μM)?
Its value is 10%.

And the GI50 (LoVo cells; Homo sapiens, 120 h)?
The GI50 was 210 nM.

What about the inhibition at 1 µM (LoVo cells; Homo sapiens, 120 h, read-out: inhibition of cell growth) of the same compound?
The inhibition at 1 µM was greater than 50%.

What about the “Fold enhancement of doxorubicin cytotoxicity (survival cytotoxic alone/survival cytotoxic + 1 μM KU-0060648)” value (MDA-MB-231 cells; MDA-MB-231, 100 nM doxorubicin, 16 hr) of the same compound?
The value was 3.8±0.6 fold.

What about the “overall cell survival (clonogenic)” value (MDA-MB-231 cells; MDA-MB-231, 1 μM, 16 hr exposure, single agent) of the same compound?
Its value is 41%.

And the GI50 (SW620 cells; Homo sapiens, SW-620, 120 h)?
Its GI50 is 950 nM.

And the “inhibition of cell growth” value (SW620 cells; SW620, 1 μM, 5 days, 1 µM)?
Its value is > 50% and 50%.

And the “maximum body weight loss” value (MCF7 xenografts)?
The value was 3%.

And the “fold enhancement of doxorubicin cytotoxicity” value (M059J cells; 1 μM KU-0060648)?
The value was 1.4 fold.

What about the “reduction in cell viability, compound alone” value (M059J cells; 1 μM, 16 hours) of the same compound?
Its value is less than 5%.

What about the “maximum body weight loss” value (SW620 xenografts; SW620 tumour-bearing mice) of the same compound?
The value was “no body weight loss”.

What about the “fold increase of etoposide-induced tumour growth delay” value (SW620 xenografts; in both SW620 and MCF7 xenografts) of the same compound?
The value was “up to 4.5 fold”.

And the GI50 (T47D cells)?
Its GI50 is 410 nM.

And the inhibition at 1 µM (T47D cells; read-out: inhibition of cell growth)?
Its inhibition at 1 µM is greater than 50%.
